ChEMBL document CHEMBL5038594, “Structural Fine-Tuning of Desmuramylpeptide NOD2 Agonists Defines Their In Vivo Adjuvant Activity” (J Med Chem, 2021)
Calls of active or inactive are those of the source. No cut-off for these calls is given here.

Columns and labels:
[1] = system: PBMC; experiment: Immunostimulatory activity in human PBMC cells assessed as increase in IL-8 production at 2 uM incubated for 18 hrs by flow cytometry analysis; assay type: functional, cell-based
Method in brief: (§1)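 Human PBMCs from healthy donors, 1 × 10^6 cells/mL in RPMI 1640 with 10% FBS, treated with 2 μM compound or 0.1% DMSO, without or with LPS 10 ng/mL, for 18 h at 37 °C. Supernatant cytokines quantified by cytometric bead array (human inflammatory panel) on a flow cytometer against recombinant standards. Four independent donors. Repeated-measures one-way ANOVA with Dunnett.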

[2] = system: Mus musculus; experiment: Immuno-adjuvant activity in NIH/OlaHsd mouse assessed as increase in ovalbumin specific […] associated IgG2a production in sera at 0.30 micromol administered subcutaneously on day 1 and as booster dose on day 21 with ovalbumin loaded neutral liposomes and measured 1 week post booster dose by ELISA; assay type: functional, organism-based; conditions: dose 0.3 µmol, time 28.0 day
Method in brief: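 Groups of 5 female NIH/OlaHsd mice, 2.0–2.5 months old, immunized with ovalbumin-loaded neutral liposomes (10 μg ovalbumin per dose) containing 0.30 μmol adjuvant per dose, plus one booster dose. Serum ovalbumin-specific IgG, IgG1 and IgG2a measured 1 week after the booster. Mean ± SEM of 5 mice.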

[3] = system: PBMC; experiment: Immunostimulatory activity in human PBMC cells assessed as increase in IL-1beta production at 2 uM incubated for 18 hrs by flow cytometry analysis; assay type: functional, cell-based; method in brief: as §1
[4] = system: PBMC; experiment: Immunostimulatory activity in human PBMC cells assessed as increase in IL-6 production at 2 uM incubated for 18 hrs by flow cytometry analysis; assay type: functional, cell-based; method in brief: as §1
[5] = target: T1, Nucleotide-binding oligomerization domain-containing protein 1 (Homo sapiens) (UniProt Q9Y239); experiment: Agonist activity at NOD1 in HEK-Blue hNOD2 cells assessed as increase in NFkappaB transactivation-mediated SEAP activity measured after 18 hrs by spectrophotometric method; assay type: cell-based; conditions: HEK-Blue hNOD1, in the assay text read “HEK-Blue hNOD1 cells” for “HEK-Blue hNOD2 cells”
T1 sequence (whole entry): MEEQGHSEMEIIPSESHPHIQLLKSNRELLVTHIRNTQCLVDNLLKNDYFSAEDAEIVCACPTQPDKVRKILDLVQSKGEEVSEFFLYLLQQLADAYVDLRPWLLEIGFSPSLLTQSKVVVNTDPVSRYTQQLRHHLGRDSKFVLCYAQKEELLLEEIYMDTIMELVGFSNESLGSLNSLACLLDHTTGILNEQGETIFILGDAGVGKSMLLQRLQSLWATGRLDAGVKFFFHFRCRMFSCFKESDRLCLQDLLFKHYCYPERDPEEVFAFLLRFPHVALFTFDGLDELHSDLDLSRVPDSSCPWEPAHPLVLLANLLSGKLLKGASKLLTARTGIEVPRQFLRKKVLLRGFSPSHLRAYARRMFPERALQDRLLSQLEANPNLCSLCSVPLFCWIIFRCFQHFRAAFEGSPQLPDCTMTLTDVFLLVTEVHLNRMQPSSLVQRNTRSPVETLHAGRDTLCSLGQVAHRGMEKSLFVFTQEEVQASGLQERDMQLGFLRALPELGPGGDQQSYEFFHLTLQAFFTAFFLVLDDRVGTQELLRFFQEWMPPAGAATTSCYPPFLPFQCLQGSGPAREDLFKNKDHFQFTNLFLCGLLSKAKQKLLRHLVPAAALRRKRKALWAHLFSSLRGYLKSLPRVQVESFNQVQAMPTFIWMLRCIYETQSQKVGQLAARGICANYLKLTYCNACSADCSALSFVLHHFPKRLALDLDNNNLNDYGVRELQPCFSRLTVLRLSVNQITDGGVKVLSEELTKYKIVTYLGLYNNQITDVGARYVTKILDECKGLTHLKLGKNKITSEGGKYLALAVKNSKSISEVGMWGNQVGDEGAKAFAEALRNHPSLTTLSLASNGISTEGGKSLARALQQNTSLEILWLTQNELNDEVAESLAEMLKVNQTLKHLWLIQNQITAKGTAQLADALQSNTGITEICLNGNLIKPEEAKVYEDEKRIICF
Method in brief: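 Counter-screen in HEK-Blue NOD1 cells (HEK293 stably expressing human NOD1 plus an NF-κB-inducible SEAP reporter), seeded at 2.5 × 10^5 cells/mL in HEK-Blue detection medium. Compounds at 2 μM versus 0.1% DMSO vehicle, 18 h at 37 °C, 5% CO2. SEAP read as absorbance at 630 nm. Duplicates, at least two independent experiments.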

[6] = system: MEC1; experiment: Cytotoxicity against human MEC-1 cells cocultured with human PBMC cells assessed as inhibition of cell proliferation at 10 uM incubated with PBMC cells for 18 hrs followed by co-incubation with MEC-1 cells for 4 hrs by SYTOX blue staining based flow cytometric analysis; assay type: functional
Method in brief: (§2)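 Effector cells are freshly Ficoll-isolated human PBMCs, 4 × 10^5 per well, pretreated 18 h with compound or 0.1% DMSO. CFSE-labelled K562 or MEC1 targets, 1 × 10^4 per well, are then added at 40:1 effector:target ratio and co-incubated 4 h at 37 °C. Dead targets are CFSE+/Sytox blue+ by flow cytometry. Results are relative to vehicle. Duplicates; three (MEC1) or four (K562) independent experiments. One-way ANOVA with Dunnett.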

[7] = system: PBMC; experiment: Immunostimulatory activity in human PBMC cells assessed as increase in LPS-induced TNF-alpha production at 2 uM incubated for 18 hrs by flow cytometry analysis; assay type: functional, cell-based; method in brief: as §1
[8] = system: MEC1; experiment: Cytotoxicity against human MEC-1 cells cocultured with human PBMC cells assessed as inhibition of cell proliferation at 100 nM incubated with PBMC cells for 18 hrs followed by co-incubation with MEC-1 cells for 4 hrs by SYTOX blue staining based flow cytometric analysis; assay type: functional; method in brief: as §2
[9] = system: PBMC; experiment: Immunostimulatory activity in human PBMC cells assessed as increase in LPS-induced IL-1beta production at 2 uM incubated for 18 hrs by flow cytometry analysis; assay type: functional, cell-based; method in brief: as §1
[10] = system: K562; experiment: Cytotoxicity against human K562 cells cocultured with human PBMC cells assessed as inhibition of cell proliferation at 1 uM incubated with PBMC cells for 18 hrs followed by co-incubation with K562 cells for 4 hrs by SYTOX blue staining based flow cytometric analysis; assay type: functional; method in brief: as §2
[11] = Cytotoxicity against HEK-Blue hNOD2 cells assessed as reduction in metabolic activity at 20 uM incubated for 18 hrs by MTS assay; assay type: toxicity, cell-based; conditions: human, hek-blue hnod2, 18 h
Method in brief: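 HEK-Blue NOD2 cells, 40 000 per well, exposed to 20 μM compound or 0.1% DMSO for 18 h at 37 °C, 5% CO2. Metabolic activity measured by MTS (CellTiter 96 AQueous One) reagent. Duplicates, two independent biological replicates.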

[12] = system: K562; experiment: Cytotoxicity against human K562 cells cocultured with human PBMC cells assessed as inhibition of cell proliferation at 100 nM incubated with PBMC cells for 18 hrs followed by co-incubation with K562 cells for 4 hrs by SYTOX blue staining based flow cytometric analysis; assay type: functional; method in brief: as §2
[13] = system: K562; experiment: Cytotoxicity against human K562 cells cocultured with human PBMC cells assessed as inhibition of cell proliferation at 10 uM incubated with PBMC cells for 18 hrs followed by co-incubation with K562 cells for 4 hrs by SYTOX blue staining based flow cytometric analysis; assay type: functional; method in brief: as §2

In the case of `CCCCCCCCCCCCCCCCCC(=O)Oc1ccc(/C=C/C(=O)NCC(=O)N[C@H](C(=O)N[C@H](CCC(=O)OCC)C(=O)OCC)C(C)C)cc1OC`, the Activity [1] is reported as “inactive”, the Activity [2] is reported as “Active” and the Activity [3] is reported as “inactive”. For the same molecule, the Activity [4] was “inactive”, the Activity [5] was “inactive” and the Activity [6] was “Active”. For the same molecule, the Activity [7] was “Active”, the Activity [8] was “inactive” and the Activity [9] was “Active”. The Activity [10] was “Active”, the Activity [11] was “Non-Toxic” and the Activity [12] was “inactive”. For the same molecule, the Activity [13] was “Active”.
